In the EternaBench riboswitch data:

Tested on: MS2 coat protein
Test: apparent Kd, MS2 coat protein; higher = weaker binding; RNA-MaP array; FMN 200 µM where present
Summary of the method: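 The titrant was SNAP-549-labelled MS2 coat protein, run from 0.7 or 1.5 nM in doubling steps to 3 µM. It was applied to designs transcribed by stalled E. coli RNA polymerase on Illumina sequencing-chip clusters, without ligand first and then with constant ligand, in 100 mM Tris-HCl pH 7.5, 80 mM KCl, 4 mM MgCl2, BSA, DTT, yeast tRNA and Tween-20. The apparent Kd is the median of filtered per-cluster binding-curve fits, with green signal normalised to red-channel RNA signal and control-cluster median Fmax.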

[1] = designed as: OFF switch for flavin mononucleotide, no ligand
[2] = ligand present: flavin mononucleotide, designed as: OFF switch for flavin mononucleotide
[3] = designed as: ON switch for flavin mononucleotide, no ligand
[4] = ligand present: flavin mononucleotide, designed as: ON switch for flavin mononucleotide

| Sequence | apparent Kd [1] | apparent Kd [2] | apparent Kd [3] | apparent Kd [4] |
| --- | --- | --- | --- | --- |
| UUACUAUAACAGAAGGGUAGAUAGUAUAUAGAUGCAGGAUAUGUUACAUGAGGAUCACCCAUGUUUCACCCACAUGAGGAUCAC | 32 nM | 70.3 nM | – | – |
| CGCAGUACUUAGGUACCACACAUGAGGAUCACCCAUGUAUCACAGGAUAUGCAUGAUAUAUUCAGGCAGAAGGGUGAUCUUACC | – | – | 79.7 nM | 318 nM |
| GGUACCAUUACAGGAUAUGCUUUCCUUUGGAAAGCAGAAGGGUGUAACAUGAGGAUCACCCAUGUGGUGCCAGGGCGUGAGCCC | – | – | 659 nM | 182 nM |
| AGAUGUGAACAUGAGGAUCACCCAUGUGACUAGGUUUAUUUCAGAAGGCAUUAAUAGAGAUUAUAUGAGGAUAUGAAGUUUUAA | – | – | 11.8 nM | 7.11 nM |
| CGUUCACAUGAGGAUCACCCAUGUCAGAUUUGGUCAGGAUAUGGUCUGCUUUCGCUAUUUCCAGAAGGGACUUUUG | – | – | 28.6 nM | 24.8 nM |
| ACCAAUGGAGGAUAUACAUGAGGAUCACCCAUGUUUAUCCUACAUAGGUGAAAAACAUGUAGAAGGCCAUUGGA | 14.8 nM | 13.2 nM | – | – |
| AAUACAUGAGGAUCACCCAUGUGCAUUGUUUAAGAGGAAGCACAGGAUAUGCAGCCAAUCGGUUAGCAGAAGGGUGACUUCAAC | – | – | 85.2 nM | 81.6 nM |
| GCCAGGGAUUCAGGAUAUAUUAGCCGAGGCCGCGUAGAAGGGAAAUCCUGACAUGAGGAUCACCCAUGUCGACCCGCCUUCCUA | – | – | 46.7 nM | 45.6 nM |
| GAUUAACAUGAGGAUCACCCAUGUGAGGAUAUGGACUUGCCCACUUAACCAUUAGAGUCUAGAAGGCGCAUCUA | 29.4 nM | 25.5 nM | – | – |
| AUAUGGGCUAACAUGAGGAUCACCCAUGUGUUAUACUUAAUAUAGGAUAUGUUUAUACUUUUUGGGCAGAAGGAUGGCCCAUAU | – | – | 67.9 nM | 68.7 nM |
| UACCCACAUGGGUAGUGGCAGCGUGAGGAUAUGGGUUGGAUACAUGAGGAUCACCCAUGUUCCUCCUAGAAGGCACUUGUAACC | – | – | 138 nM | 24.8 nM |
| CGCCUGCGUAGAAUUAGCAGCUGACAGGAUAUGACAUGAGGAUCACCCAUGUGAAAUAAGAAGAGUCAGAAGGGUCACGACGCG | 10.8 nM | 8.77 nM | – | – |
| UAUGAACAUGAGGAUCACCCAUGUGGUACGAUCACAGGAUAUCACCUCGGACGUGCGAUGUGAGAAGGGUGAUGGU | – | – | 81.6 nM | 29.4 nM |
| AUGUUACAUGAGGAUCACCCAUGUGAGGAUAUGUGUACCCGUAAAAAAGUGUCGGGCCACAGAAGGCAUUUGGA | 47.3 nM | 75 nM | – | – |
| CAGCCCUGAGGAUAUCUCAUCUCGCACAUGAGGAUCACCCAUGUUCUUCUCUGGGUUUCGAGAGAAGGCAGGCCUC | 586 nM | 434 nM | – | – |
| AAGAAGUCAGGAUAUGCAUGGCGGGACUUGCGUCGUGGCGUGCAGAAGGGACAUGAGGAUCACCCAUGUGGAGG | 162 nM | 222 nM | – | – |
| AUGGUUGUCGUAGGAUAUGUAGGAUAUUCCUACAUGAGGAUCACCCAUGUUCGCAUGGAAGAAGGACGGAAGGACGAUGACCAG | – | – | 452 nM | 163 nM |
| GGAUCGAGUGUGAGGAUAUACCACUGGAUACAGUGGUAGAAGGCACAUGAGGAUCACCCAUGUCCCUACGAUCC | 32.9 nM | 204 nM | – | – |
| GCUUUUCUAGCCAAGUGGUAGAGCGCAGAAGGCCAACAUGAGGAUCACCCAUGUAUAAAGAACAUGGAGGAUAUGCGUCACCUU | – | – | 73.7 nM | 6.5 nM |
| AAAAUGUAAGGAUAUGCUGCUCGUCACUUGCGUGAUGAGUAGCAGAAGGUACAUGAGGAUCACCCAUGUAAAGA | 32.7 nM | 45.8 nM | – | – |
| AGCAUGUUAGGAUAUGCGAAGUCAGGACACACACUGACGAAGCAGAAGGAACAUGAGGAUCACCCAUGUAAGCA | 71.8 nM | 45.7 nM | – | – |
| GUCCUACAUGAGGAUCACCCAUGUGAGGAUAUGGAUUCGCUGGCCGUAGCCAGUGGAUCCAGAAGGCGCGUGAU | 63.1 nM | 64.8 nM | – | – |
| UGUGCGUAUGUGAGGAUAUGCUGGUCCUUGGAUCGGCAGAAGGCACAUGAGGAUCACCCAUGUGGUGUCGUACU | 483 nM | 26.6 nM | – | – |
| CUUCAGUCAGGAUAUCUGCACGCUGGUGAGACCGGACGGAAGGAGAAGGGACAUGAGGAUCACCCAUGUAAAGC | 14 nM | 17.5 nM | – | – |

| Sequence | apparent Kd [1] | apparent Kd [2] | apparent Kd [3] | apparent Kd [4] |
| --- | --- | --- | --- | --- |
| CCGGAAUCCUAGGAUAUGCUAGACGAUAGUCUAGCAGAAGGAGGAACAUGAGGAUCACCCAUGUGUCCUACCGG | 17.2 nM | 22.1 nM | – | – |
| AUCAGCUCGUCAGGAUAUACGUCACUGCGUCAGCAGUGUCGUAAGAUCACAUGAGGAUCACCCAUGUAGAAGGGACGAGCUGAU | 5.31 nM | 5.49 nM | – | – |
| GUAGUGUAUGUAGGAUAUGCGAAGCAAAGCUUCGCAGAAGGACAUGAGGAUCACCCAUGUAUUGCAGCCUGCAAUCAGGCUGCU | 42.2 nM | 184 nM | – | – |
| GGAUAGGACUGAGGAUAUACGUGCUAGAGAUACUAGCAAAAUUUCCUCACAUGAGGAUCACCCAUGUAGAAGGCUGUCCUAUCG | 7.13 nM | 42.3 nM | – | – |
| GCAGCGUAUGUAGGAUAUCGGUCAGUUUCUGAUCGAGAAGGACAUGAGGAUCACCCAUGUAAAUUACCGACUCUGUCGGGCUGC | 6.64 nM | 8.6 nM | – | – |
| AAGUAGACGGUGAGGAUAUAGGUCGAACGACCGAUCUAGAAGGCACAUGAGGAUCACCCAUGUGGGUAACGUCG | 17.9 nM | 19.6 nM | – | – |
| UAUUAGUGAGGAUAUGAGUCGUAGAACAAUAGUACUACGUCUCAGAAGGUACAUGAGGAUCACCCAUGUUCCUU | 12.7 nM | 14.4 nM | – | – |
| AUUAUUGACAUAGGAUAUUGUUACAUGAGGAUCACCCAUGUUAUUUGGGAACUAGGAAUAUUUUACAAGAAGGAUGUUGUUACA | – | – | 101 nM | 81.3 nM |
| AAGGAGUAAGGAUAUGCUGCUCGUCACUUGCGUGAUGAGUAGCAGAAGGUACAUGAGGAUCACCCAUGUAAAGA | 27.4 nM | 20.1 nM | – | – |
| AUAUUGUGAGGAUAUCCAAUAUAUGACAUGAGGAUCACCCAUGUUUCCACUCGUACCUCCGGAGAAGGCACUUAUA | 24.3 nM | 22.8 nM | – | – |
| AUCAGCUCGUCAGGAUAUACGUCACUGCGUCAGCGGUGUGGUAAGAUCACAUGAGGAUCACCCAUGUAGAAGGGACGAGCUGAU | 13.6 nM | 232 nM | – | – |
| GCACAUUUGUAAGGAUAUACAACAUGAGGAUCACCCAUGUGUUGGAAUUUAGUAGAAGGUACAGACAUGAGGAUCACUUUUGUA | – | – | 174 nM | 102 nM |
| GCAUGUGUGUAAGGAUAUGCAUCACUGAGAAAUUUAGUGAGGAAGAUCACAUGAGGAUCACCCAUGUAGAAGGUACACACGUGG | 9.3 nM | 54.5 nM | – | – |
| AUAAUAAAGGAGGAUAUCGUAUCGGAAACGAUACGAGAAGGUCUAACAUGAGGAUCACCCAUGUUCCUCAAAUA | 43.6 nM | 68 nM | – | – |
| AGUUGUUCAGGAUAUGGUGUGUUAUACAUGAGGAUCACCCAUGUGGGUCCUGGUUUGGCCUCAGAAGGGAAUGUUG | 636 nM | 518 nM | – | – |
| ACAUGAGGAUCACCCAUGUUUUUCGGGUACUCUUUUUACAGCAAGGAUAUGCAUUAUUUAUGUACGCAGAAGGUGCUUUACGUC | 77 nM | 138 nM | – | – |
| GCUGCAUAGGCAGGAUAUGCAAUAAUUCGAAUAAAAUAUAACGGAUUAACAUGAGGAUCACCCAUGUAGAAGGGCCUGUGCAGU | 5.73 nM | 5.49 nM | – | – |
| AUCAGCUCGUCAGGAUAUACGUCACUGCGUCAGCAGUGUGGUAAGAUCACAUGAGGAUCACCCAUGUAGAAGGGACGGGCUGAU | 13.8 nM | 253 nM | – | – |
| AAAACAUGAGGAUCACCCAUGUAAAGAUCGGUUAAUAGAGGUGAGGAUAUACUAAAUUUUGGGUGGUAGAAGGCACUGGGUACA | – | – | 187 nM | 122 nM |
| UGCUACGUUUCGUAGCAGCUAGGUGAGGAUAUUCAAUUUUUCACAUGAGGAUCACCCAUGUAUGUGAAGAAGGCGCCUAGAAAA | – | – | 10.2 nM | 4.56 nM |
| AGCUGUGGCCGAGGAUAUCUAAUAACUCAAACCGAAAUAUAAUCGGACAUGAGGAUCACCCAUGUAGAGAAGGCGGUCUCAGCA | 84.6 nM | 154 nM | – | – |
| ACCUCACAUGAGGAUCACCCAUGUCAGGAUAUCUUUUAAAACAGCAAUCCUGUCGCUGAGAGAAGGGACAUUAA | 27.6 nM | 35.6 nM | – | – |
| CUUUCGUUAGCAGGAUAUGGACAGGCCUGUCCGUAUUGAGUCAGUAACAUGAGGAUCACCCAUGUCCAGAAGGGCUCGAAGGGA | 14.1 nM | 46.6 nM | – | – |
| CCUCUACAUGAGGAUCACCCAUGUGAGGAUAUCAAAGCCAGAGCGGCGCUCUGGCCCAUGAGAAGGUGCAUGGA | 25.9 nM | 133 nM | – | – |
